Measurements published in ChEMBL document CHEMBL2010768, “Optimization of Potent Inhibitors of P. falciparum Dihydroorotate Dehydrogenase for the Treatment of Malaria” (ACS Med Chem Lett, 2011).
The source made the active and inactive calls. The calls are words filed in the database; no cut-off is given here.

Legend:
[1] = target: T1, Dihydroorotate dehydrogenase (Plasmodium falciparum, UniProt Q54A96); experiment: Inhibition of Plasmodium falciparum DHODH after 20 mins by 2,6-dichloroindophenol-reduction based assay
T1 sequence (Q54A96 whole entry): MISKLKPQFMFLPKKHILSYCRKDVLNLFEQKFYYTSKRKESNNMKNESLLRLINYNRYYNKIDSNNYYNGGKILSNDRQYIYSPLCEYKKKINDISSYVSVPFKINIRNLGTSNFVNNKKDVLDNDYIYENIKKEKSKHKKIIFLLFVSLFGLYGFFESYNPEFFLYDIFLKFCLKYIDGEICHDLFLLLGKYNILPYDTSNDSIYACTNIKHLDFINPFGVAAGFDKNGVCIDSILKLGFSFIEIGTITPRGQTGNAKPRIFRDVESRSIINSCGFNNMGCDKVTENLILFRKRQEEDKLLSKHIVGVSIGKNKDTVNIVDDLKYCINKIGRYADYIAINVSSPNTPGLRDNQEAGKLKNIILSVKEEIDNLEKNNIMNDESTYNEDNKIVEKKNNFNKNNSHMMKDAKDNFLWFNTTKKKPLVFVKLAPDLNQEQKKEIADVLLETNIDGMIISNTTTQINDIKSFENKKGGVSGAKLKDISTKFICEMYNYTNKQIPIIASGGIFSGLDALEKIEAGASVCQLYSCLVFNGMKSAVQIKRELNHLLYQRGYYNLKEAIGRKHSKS

[2] = target: Dihydroorotate dehydrogenase (quinone), mitochondrial (Homo sapiens, UniProt Q02127); experiment: Inhibition of human DHODH after 20 mins by 2,6-dichloroindophenol-reduction based assay
Plasmodium falciparum [3] = experiment: Antiplasmodial activity against Plasmodium falciparum 3D7 infected in […] after 72 hrs by SYBR green assay; assay type: functional, organism-based; settings: 3D7, 72 h
Plasmodium falciparum [4] = experiment: Antiplasmodial activity against Plasmodium falciparum Dd2 infected in […] after 72 hrs by SYBR green assay; assay type: functional, organism-based; settings: Dd2, 72 h
[5] = Cytotoxicity against human RPTEC after 4 days by alamar blue assay; assay type: cell-based; settings: RPTEC cells, read-out: LC50
Plasmodium berghei = experiment: Inhibition of Plasmodium berghei DHODH after 20 mins by 2,6-dichloroindophenol-reduction based assay
Plasmodium vivax = experiment: Inhibition of Plasmodium vivax DHODH after 20 mins by 2,6-dichloroindophenol-reduction based assay
[6] = Clearance in human liver microsomes by LC-MS/MS analysis; assay type: ADME, Microsome
How it was run: (§1)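 Liver microsome incubation. Predicted clearance is derived from a well-stirred model corrected for microsomal and protein binding.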

[7] = Clearance in mouse liver microsomes by LC-MS/MS analysis; assay type: ADME, Microsome; how it was run: as §1
Cytochrome P450 2D6 = Cytochrome P450 2D6 (Homo sapiens, UniProt P10635); experiment: Inhibition of human CYP2D6 using bufuralol as substrate after 10 mins by LC-MS/MS analysis; assay type: ADME
[8] = target: Voltage-gated inwardly rectifying potassium channel KCNH2 (Homo sapiens, UniProt Q12809); experiment: Inhibition of human ERG expressed in CHOK1 cells by whole cell voltage clamp assay; assay type: cell-based, CHO-K1
Sequence of Voltage-gated inwardly rectifying potassium channel KCNH2 (Q12809 whole entry): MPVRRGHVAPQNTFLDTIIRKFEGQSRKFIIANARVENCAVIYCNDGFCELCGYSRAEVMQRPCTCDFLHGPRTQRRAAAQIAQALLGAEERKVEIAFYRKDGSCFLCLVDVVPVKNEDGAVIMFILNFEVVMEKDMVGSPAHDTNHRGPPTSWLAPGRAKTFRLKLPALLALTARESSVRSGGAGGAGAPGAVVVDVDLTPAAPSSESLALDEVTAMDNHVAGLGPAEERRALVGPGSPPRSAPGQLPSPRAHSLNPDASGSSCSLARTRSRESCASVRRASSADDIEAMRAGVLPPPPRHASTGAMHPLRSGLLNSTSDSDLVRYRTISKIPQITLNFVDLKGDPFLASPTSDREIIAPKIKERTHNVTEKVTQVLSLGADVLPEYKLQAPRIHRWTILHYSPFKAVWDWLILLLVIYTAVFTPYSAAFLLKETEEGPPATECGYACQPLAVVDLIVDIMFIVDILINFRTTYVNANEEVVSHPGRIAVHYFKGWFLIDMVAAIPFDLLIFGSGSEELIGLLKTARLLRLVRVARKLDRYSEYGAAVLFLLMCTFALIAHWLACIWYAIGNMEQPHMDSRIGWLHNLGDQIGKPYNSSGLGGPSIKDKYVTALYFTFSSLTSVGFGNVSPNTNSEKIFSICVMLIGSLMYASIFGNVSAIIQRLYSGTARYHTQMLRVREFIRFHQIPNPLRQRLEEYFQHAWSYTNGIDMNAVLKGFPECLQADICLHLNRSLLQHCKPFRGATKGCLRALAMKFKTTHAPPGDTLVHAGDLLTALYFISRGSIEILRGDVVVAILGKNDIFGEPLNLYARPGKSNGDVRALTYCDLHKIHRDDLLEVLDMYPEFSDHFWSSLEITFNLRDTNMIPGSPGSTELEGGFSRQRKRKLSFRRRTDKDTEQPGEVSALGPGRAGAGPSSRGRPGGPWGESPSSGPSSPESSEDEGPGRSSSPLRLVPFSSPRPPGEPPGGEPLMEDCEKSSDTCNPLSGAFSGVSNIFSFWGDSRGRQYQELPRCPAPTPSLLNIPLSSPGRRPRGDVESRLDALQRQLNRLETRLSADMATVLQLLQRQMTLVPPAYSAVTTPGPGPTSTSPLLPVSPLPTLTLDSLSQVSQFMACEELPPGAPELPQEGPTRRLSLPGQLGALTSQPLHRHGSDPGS

Sequence of Dihydroorotate dehydrogenase (quinone), mitochondrial (Q02127 whole entry): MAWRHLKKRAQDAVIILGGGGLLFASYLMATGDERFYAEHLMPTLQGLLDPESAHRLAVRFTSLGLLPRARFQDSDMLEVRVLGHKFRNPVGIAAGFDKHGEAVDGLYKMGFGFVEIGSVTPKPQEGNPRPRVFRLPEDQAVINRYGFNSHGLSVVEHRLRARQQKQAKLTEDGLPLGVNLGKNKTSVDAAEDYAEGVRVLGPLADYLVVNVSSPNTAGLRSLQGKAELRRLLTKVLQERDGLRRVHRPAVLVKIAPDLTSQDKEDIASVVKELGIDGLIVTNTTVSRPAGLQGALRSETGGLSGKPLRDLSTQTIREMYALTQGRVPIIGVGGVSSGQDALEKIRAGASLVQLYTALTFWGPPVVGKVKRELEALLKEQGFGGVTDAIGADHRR
Sequence of Cytochrome P450 2D6 (P10635 whole entry): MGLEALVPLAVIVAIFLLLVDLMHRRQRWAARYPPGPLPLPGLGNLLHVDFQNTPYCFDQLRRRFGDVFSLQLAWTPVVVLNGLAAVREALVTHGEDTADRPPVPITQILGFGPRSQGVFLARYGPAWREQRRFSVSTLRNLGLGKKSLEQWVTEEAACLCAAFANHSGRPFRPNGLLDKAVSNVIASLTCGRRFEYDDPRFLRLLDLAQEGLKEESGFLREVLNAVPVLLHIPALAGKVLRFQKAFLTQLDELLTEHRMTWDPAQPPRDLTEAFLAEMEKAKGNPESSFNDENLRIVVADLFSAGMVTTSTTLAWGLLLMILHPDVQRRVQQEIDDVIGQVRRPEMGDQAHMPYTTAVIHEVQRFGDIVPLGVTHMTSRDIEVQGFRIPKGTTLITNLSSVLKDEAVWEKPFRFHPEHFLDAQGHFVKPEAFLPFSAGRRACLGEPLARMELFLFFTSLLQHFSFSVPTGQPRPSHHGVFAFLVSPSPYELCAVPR

Row | SMILES | IC50 [1] [nM] | IC50 [2] [nM] | IC50 (Plasmodium falciparum [3]) [nM] | IC50 (Plasmodium falciparum [4]) [nM] | CC50 at 96 h [5] [nM] | inhibition (Plasmodium berghei) | inhibition (Plasmodium vivax) | CLhep predicted [6] [mL/min/kg] | CLhep predicted [7] [mL/min/kg] | IC50 (Cytochrome P450 2D6) [nM] | IC50 [8] [nM]
1 | O=C(NC1CC1)c1ccc(-n2c(C(F)(F)F)nc3ccccc32)s1 | 570 | > 30000 | 830 | 1710 | > 62000 |  |  |  |  |  | 
2 | Cc1nc2cc(OC(F)(F)F)ccc2n1-c1ccc(C(=O)NC2CC2)s1 | 22 |  | 7 | 9 |  | Active | Active | 7 | 43 | 100 | < 2800
3 | Cc1nc2ccc(F)cc2n1-c1ccc(C(=O)NC2CC2)s1 | 111 |  | 93 | 113 |  | Active | Active | < 4 | > 72 |  | 
4 | Cc1nc2cc(Cl)ccc2n1-c1ccc(C(=O)NC2CC2)s1 | 49 |  | 78 | 102 |  | Active | Active |  |  |  | 
5 | CCCNC(=O)c1ccc(-n2cnc3ccccc32)s1 | 700 | > 30000 | 470 | 1100 | > 62000 |  |  |  |  |  | 
6 | Cc1nc2c(Cl)cc(F)cc2n1-c1ccc(C(=O)NC2CC2)s1 | 25 | > 30000 | 12 | 13 |  | Active | Active | 5 | 42 |  | 
7 | Cc1nc2ccc(OC(F)(F)F)cc2n1-c1ccc(C(=O)NC2CC2)s1 | 52 |  | 36 | 53 |  | Active | Active | 10 | 41 |  | 
8 | Cc1ccc2c(c1)nc(C)n2-c1ccc(C(=O)NC2CC2)s1 | 56 |  | 87 | 130 |  | Active | Active | 8 | > 72 |  | 
9 | CC(C)NC(=O)c1ccc(-n2cnc3ccccc32)s1 | 680 |  | 560 | 810 | > 62000 |  |  |  |  |  | 
10 | CCNC(=O)c1ccc(-n2cnc3ccccc32)s1 | 140 |  | 100 | 150 | > 62000 |  |  |  |  |  | 
11 | NC(=O)c1ccc(-n2cnc3ccccc32)s1 | > 30000 |  | > 40000 | > 30000 |  |  |  |  |  |  | 
12 | O=C(NC1CC1)c1ccc(-n2cnc3c(Cl)cc(F)cc32)s1 | 35 | 5600 | 8 | 18 |  | Active | Active | 7 | > 72 |  | 
13 | CCCc1nc2ccccc2n1-c1ccc(C(=O)NC2CC2)s1 | 180 | 15100 | 390 | 630 | > 62000 |  |  |  |  |  | 
14 | Cc1nc2c(N(C)C)cccc2n1-c1ccc(C(=O)NC2CC2)s1 | 181 |  | 75 | 159 |  | Active | Active |  |  |  | 
15 | O=C(NC1CC1)c1ccc(-n2cnc3ccccc32)s1 | 60 |  | 80 | 90 | > 62000 |  |  |  |  |  | 
16 | Cc1cccc2nc(C)n(-c3ccc(C(=O)NC4CC4)s3)c12 | 609 |  | 143 | 290 |  | Active | Active | 6 | > 72 |  | 
17 | Cc1nc2c(Cl)cccc2n1-c1ccc(C(=O)NC2CC2)s1 | 21 |  | 5 | 6 |  | Active | Active | < 4 | 19 |  | 
18 | O=C(NC1CC1)c1ccc(-n2cnc3c(F)cccc32)s1 | 62 | 14900 | 17 | 8 |  | Active | Active | 10 | > 72 |  | 
19 | Cc1nc2ccc(C(F)(F)F)cc2n1-c1ccc(C(=O)NC2CC2)s1 | 92 |  | 56 | 96 |  | Active | Active | 8 | 68 |  | 

Row | SMILES | IC50 [1] [nM] | IC50 [2] [nM] | IC50 (Plasmodium falciparum [3]) [nM] | IC50 (Plasmodium falciparum [4]) [nM] | CC50 at 96 h [5] [nM] | inhibition (Plasmodium berghei) | inhibition (Plasmodium vivax) | CLhep predicted [6] [mL/min/kg] | CLhep predicted [7] [mL/min/kg] | IC50 (Cytochrome P450 2D6) [nM] | IC50 [8] [nM]
20 | CNC(=O)c1ccc(-n2cnc3ccccc32)s1 | 1080 |  | 280 | 420 | > 62000 |  |  |  |  |  | 
21 | Cc1cc(F)c2nc(C)n(-c3ccc(C(=O)NC4CC4)s3)c2c1 | 32 |  | 10 | 17 |  | Active | Active | 12 | > 72 |  | 
22 | CCCCNC(=O)c1ccc(-n2cnc3ccccc32)s1 |  | > 30000 | > 20000 | 7300 |  |  |  |  |  |  | 
23 | Cc1cc(F)c2c(c1)ncn2-c1ccc(C(=O)NC2CC2)s1 | 95 | 7300 | 36 | 60 |  | Active | Active | 11 | > 72 |  | 
24 | CCc1nc2ccccc2n1-c1ccc(C(=O)NC2CC2)s1 | 110 |  | 120 | 180 | > 62000 |  |  |  |  |  | 
25 | Cc1cccc2c1nc(C)n2-c1ccc(C(=O)NC2CC2)s1 | 39 |  | 10 | 22 |  | Active | Active | 10 | 66 |  | 
26 | Cc1nc2ccccc2n1-c1ccc(C(=O)NC2CC2)s1 | 80 |  | 90 | 110 | > 62000 |  |  |  |  |  | 
27 | O=C(NC1CC1)c1ccc(-n2cnc3cc(C(F)(F)F)ccc32)s1 | 19 | 17200 | 12 | 12 |  | Active | Active | 8 | > 72 |  | 
28 | Cc1cc(F)c2ncn(-c3ccc(C(=O)NC4CC4)s3)c2c1 | 17 | 3100 | 4 | 4 |  | Active | Active | 10 | > 72 |  | 
29 | Cc1nc2c(OCC(F)F)cccc2n1-c1ccc(C(=O)NC2CC2)s1 | 28 |  | 128 | 113 |  | Active | Active |  |  |  | 
30 | O=C(NC1CC1)c1ccc(-n2c(=O)[nH]c3ccccc32)s1 | > 30000 |  | > 5000 | > 5000 |  |  |  |  |  |  | 
31 | Cc1nc2c(F)cccc2n1-c1ccc(C(=O)NC2CC2)s1 | 34 |  | 8 | 6 |  | Active | Active | < 4 | 37 |  | 
32 | Cc1ccc2nc(C)n(-c3ccc(C(=O)NC4CC4)s3)c2c1 | 56 |  | 33 | 74 |  | Active | Active | 10 | > 72 |  | 
33 | O=C(NC1CCCC1)c1ccc(-n2cnc3ccccc32)s1 | 2510 |  | 4400 | 5500 |  |  |  |  |  |  | 
34 | Cc1nc2c(Br)cccc2n1-c1ccc(C(=O)NC2CC2)s1 | 21 |  | 4 | 7 |  | Active | Active | 5 | 26 |  | 
35 | CN(C)c1nc2ccccc2n1-c1ccc(C(=O)NC2CC2)s1 | 5600 |  | > 1000 | > 1000 | > 62000 |  |  |  |  |  | 
36 | CN(C)C(=O)c1ccc(-n2cnc3ccccc32)s1 | > 30000 |  | > 40000 | > 40000 |  |  |  |  |  |  | 
37 | Cc1nc2cc(C(F)(F)F)ccc2n1-c1ccc(C(=O)NC2CC2)s1 | 28 |  | 20 | 28 |  | Active | Active | 4 | > 72 |  | 
38 | O=C(NC1CCC1)c1ccc(-n2cnc3ccccc32)s1 | 420 |  | 410 | 440 | > 62000 |  |  |  |  |  | 
